In ChEMBL document CHEMBL3526077, “Prediction of human metabolism of FK3453 by aldehyde oxidase using chimeric mice transplanted with human or rat hepatocytes” (Drug Metab Dispos, 2012):

Tests used:
[1] = Total clearance in chimeric mouse transplanted with human hepatocytes at 3 mg/kg, iv; type: ADME, organism-based, Hepatocyte; parameters: dose 3 mg/kg, route intravenous
Method in brief: (§1)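 Single 3 mg/kg intravenous dose in 10% DMSO, 10% PEG400 with equimolar HCl in saline to h-PXB or r-PXB mice (n=3~4). Orbital-vein plasma collected over 0–6 hr and measured by LC/MS/MS. Non-compartmental analysis; AUC by trapezoidal rule extrapolated to infinity; CLt = Dose/AUCiv.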

[2] = AUC in human at 10 mg, po; type: ADME, organism-based; settings: plasma
[3] = Cmax in chimeric mouse transplanted with human hepatocytes at 3 mg/kg, po; type: ADME, organism-based, Hepatocyte; parameters: dose 3 mg/kg, route oral
Method in brief: (§2)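 Single 3 mg/kg oral dose of compound in 50% PEG400 with equimolar HCl in saline to h-PXB or r-PXB mice (n=3~4). Orbital-vein blood (heparinized) taken over 0–6 hr; plasma stored at -30°C and assayed by LC/MS/MS. Non-compartmental analysis: Cmax from observed values, AUC by trapezoidal rule extrapolated to infinity, CLoral = Dose/AUCpo.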

[4] = Cmax in chimeric mouse transplanted with rat hepatocytes at 3 mg/kg, po; type: ADME, organism-based, Hepatocyte; parameters: dose 3 mg/kg, route oral; method in brief: as §2
[5] = Cmax in rat at 3.2 mg/kg, po; type: ADME, organism-based; parameters: dose 3.2 mg/kg, route oral; settings: in vivo
[6] = Retention time of the compound by UV/mass spectrometry; type: physicochemical
Method in brief: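 Retention time on Acquity BEH C18 column (1.7 µm, 2.1×100 mm). Mobile phase 5 mM ammonium formate with 5% acetonitrile against acetonitrile, at 0.2 mL/min. Gradient: 100:0 to 2.5 min, linear to 65:35 by 25 min, 10:90 to 27 min. Detection by UV at 254 nm and MS.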

[7] = AUC in chimeric mouse transplanted with rat hepatocytes at 3 mg/kg, po; type: ADME, organism-based, Hepatocyte; parameters: dose 3 mg/kg, route oral; method in brief: as §2
[8] = Drug excretion in feces of chimeric mouse transplanted with human hepatocytes at 3 mg/kg, iv as single dose; type: ADME, organism-based, Hepatocyte; parameters: dose 3 mg/kg, route intravenous; settings: read-out: Drug excretion
Method in brief: (§3)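 After a 3 mg/kg i.v. dose, pooled urine and feces were collected from metabolic cages over 0–24 hr (n=3). Samples were homogenized in 10 volumes of water, mixed with acetonitrile and analysed by UPLC (UV 254 nm) and LC/MS/MS. Excretion expressed as % of dose.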

[9] = Half life in chimeric mouse transplanted with human hepatocytes at 3 mg/kg, iv; type: ADME, organism-based, Hepatocyte; parameters: dose 3 mg/kg, route intravenous; method in brief: as §1
aldehyde oxidase = molecular target: T1, aldehyde oxidase (Rattus norvegicus, UniProt Q9Z0U5); assay: Activity of aldehyde oxidase in hepatocytes isolated from chimeric mouse transplanted with rat hepatocytes assessed as enzyme-mediated drug metabolism measured as compound remaining at 10 uM after 2 hrs by LC/MS/MS analysis; type: ADME, cell-based, Hepatocyte; settings: read-out: Stability
T1 sequence (Q9Z0U5 whole entry): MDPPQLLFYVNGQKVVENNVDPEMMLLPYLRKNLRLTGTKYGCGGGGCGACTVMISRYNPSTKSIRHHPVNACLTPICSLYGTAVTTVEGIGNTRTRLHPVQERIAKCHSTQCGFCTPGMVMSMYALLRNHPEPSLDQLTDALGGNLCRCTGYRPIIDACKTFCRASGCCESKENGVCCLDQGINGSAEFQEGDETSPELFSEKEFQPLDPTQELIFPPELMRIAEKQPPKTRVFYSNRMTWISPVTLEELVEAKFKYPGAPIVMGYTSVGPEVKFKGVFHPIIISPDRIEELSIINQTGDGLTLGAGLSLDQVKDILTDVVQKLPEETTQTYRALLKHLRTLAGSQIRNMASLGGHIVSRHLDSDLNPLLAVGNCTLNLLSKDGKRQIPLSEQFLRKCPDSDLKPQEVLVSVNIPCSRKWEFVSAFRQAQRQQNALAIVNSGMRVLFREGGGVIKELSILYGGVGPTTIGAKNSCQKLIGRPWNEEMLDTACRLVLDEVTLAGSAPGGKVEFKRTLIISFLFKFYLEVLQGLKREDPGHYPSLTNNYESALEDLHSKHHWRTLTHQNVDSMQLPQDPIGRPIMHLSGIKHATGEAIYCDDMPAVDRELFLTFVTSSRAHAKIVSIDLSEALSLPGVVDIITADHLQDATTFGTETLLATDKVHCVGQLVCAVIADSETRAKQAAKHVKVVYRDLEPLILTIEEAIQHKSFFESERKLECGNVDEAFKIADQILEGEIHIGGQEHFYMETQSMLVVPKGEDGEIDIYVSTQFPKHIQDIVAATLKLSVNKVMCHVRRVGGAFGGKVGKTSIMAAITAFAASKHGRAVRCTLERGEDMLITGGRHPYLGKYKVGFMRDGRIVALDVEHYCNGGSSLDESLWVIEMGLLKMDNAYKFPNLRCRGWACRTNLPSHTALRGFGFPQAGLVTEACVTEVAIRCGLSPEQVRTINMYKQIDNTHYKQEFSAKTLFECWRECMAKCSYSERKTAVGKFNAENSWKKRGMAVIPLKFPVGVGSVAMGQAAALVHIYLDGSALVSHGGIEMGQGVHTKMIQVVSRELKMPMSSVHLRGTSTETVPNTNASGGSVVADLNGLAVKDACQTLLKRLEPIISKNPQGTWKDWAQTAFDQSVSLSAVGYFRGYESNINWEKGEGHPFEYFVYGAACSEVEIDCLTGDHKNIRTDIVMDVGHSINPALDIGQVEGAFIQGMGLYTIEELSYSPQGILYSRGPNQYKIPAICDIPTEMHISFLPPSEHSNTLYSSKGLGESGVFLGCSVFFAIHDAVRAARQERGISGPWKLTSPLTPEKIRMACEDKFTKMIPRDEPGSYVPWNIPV
Method in brief: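 Fresh hepatocytes from h-PXB mice (mouse cells removed with 66Z rat IgG and anti-rat IgG magnetic beads) or r-PXB mice, 1×10^6 cells/mL in serum-free Krebs-Henseleit buffer. Incubated with 10 μM compound (0.5% acetonitrile) at 37°C under 5% CO₂/95% O₂ with shaking, sampled 0–2 hr. Quenched with acetonitrile, analysed by LC/MS/MS, n=3. CLint derived from first-order depletion rate constant.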

[10] = Drug excretion in urine of chimeric mouse transplanted with human hepatocytes at 3 mg/kg, iv as single dose; type: ADME, organism-based, Hepatocyte; parameters: dose 3 mg/kg, route intravenous; settings: read-out: Drug excretion; method in brief: as §3
[11] = Plasma protein binding in human by equilibrium dialysis method; type: ADME, cell-free; settings: read-out: PPB (converted)
Mus musculus = assay: Drug metabolism in plasma of chimeric mouse transplanted with human hepatocytes at 3 mg/kg, iv as single dose; type: ADME, organism-based, Hepatocyte; parameters: dose 3 mg/kg, route intravenous
Method in brief: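 Pooled plasma from h-PXB or r-PXB mice after a 3 mg/kg i.v. dose was mixed with an equal volume of acetonitrile and centrifuged. Metabolites were profiled by C18 UPLC with ammonium formate/acetonitrile gradient, UV 254 nm, and Orbitrap MS/MS. Scored as detected or not detected.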

[12] = Clearance in chimeric mouse transplanted with rat hepatocytes at 3 mg/kg, po; type: ADME, organism-based, Hepatocyte; parameters: dose 3 mg/kg, route oral; method in brief: as §2
[13] = Total clearance in chimeric mouse transplanted with rat hepatocytes at 3 mg/kg, iv; type: ADME, organism-based, Hepatocyte; parameters: dose 3 mg/kg, route intravenous; settings: read-out: CLH; method in brief: as §1
[14] = AUC in chimeric mouse transplanted with human hepatocytes at 3 mg/kg, po; type: ADME, organism-based, Hepatocyte; parameters: dose 3 mg/kg, route oral; method in brief: as §2
[15] = Plasma protein binding in chimeric mouse transplanted with rat hepatocytes by equilibrium dialysis method; type: ADME, cell-free, Hepatocyte; settings: read-out: PPB (converted)
Method in brief: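 Compound at 1 µg/mL incubated in plasma of h-PXB or r-PXB mice; bound fraction determined by equilibrium dialysis.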

[16] = Clearance in chimeric mouse transplanted with human hepatocytes at 3 mg/kg, po; type: ADME, organism-based, Hepatocyte; parameters: dose 3 mg/kg, route oral; method in brief: as §2

- clearance [1]: 70.7 mL/min/kg
- AUC [2]: 2.19 ng·h/mL
- Cmax [3]: 253 ng/mL
- Cmax [4]: 856 ng/mL
- Cmax [5]: 544 ng/mL
- Retention_time [6]: 20 min
- AUC [7]: 811 ng·h/mL
- dose excreted [8]: 0.1%
- half-life [9]: 42 min
- remaining at 2 h, 10 µM (aldehyde oxidase): 58.4%
- dose excreted [10]: 0.1%
- fraction unbound [11]: 0.228
- Drug metabolism (Mus musculus): metabolite_detected
- CL/F [12]: 61.6 mL/min/kg
- clearance [13]: 34 mL/min/kg
- AUC [14]: 214 ng·h/mL
- fraction unbound [15]: 0.233
- CL/F [16]: 234 mL/min/kg
SMILES: CC(C)n1nc(-c2cnc(N)nc2-c2ccccc2)ccc1=O
